Converted amounts (≈) assume the structure as drawn.
How the values were obtained:
Type in all cases: functional
Klebsiella pneumoniae [1] = experiment: Antimicrobial activity against multidrug-resistant Klebsiella pneumoniae isolates by microdilution method
In short: (§1)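 Broth microdilution MICs following CLSI, in cation-adjusted Mueller-Hinton broth, using custom-made panels that include piperacillin-tazobactam. Tested against 102 multidrug-resistant clinical Klebsiella pneumoniae isolates, a subset of 25 of which produce KPC carbapenemase. Cephalosporin-clavulanate combinations use clavulanate at a constant 4 mg/liter. Susceptible and resistant categories are assigned by CLSI criteria.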

Klebsiella pneumoniae [2] = experiment: Antimicrobial activity against beta lactamase KPC-producing Klebsiella pneumoniae isolates by microdilution method
In short: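 Broth microdilution MICs following CLSI, in cation-adjusted Mueller-Hinton broth, using custom-made panels that include piperacillin-tazobactam. Cephalosporin-clavulanate combinations use clavulanate at a constant 4 mg/liter. Susceptible and resistant categories are assigned by CLSI criteria.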

Klebsiella pneumoniae [3] = experiment: Antimicrobial activity against multidrug-resistant Klebsiella pneumoniae isolates assessed as susceptible isolates by microdilution method; in short: as §1
Klebsiella pneumoniae [4] = experiment: Antimicrobial activity against beta lactamase KPC-producing Klebsiella pneumoniae isolates assessed as susceptible isolates by microdilution method
In short: (§2)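 Broth microdilution in cation-adjusted Mueller-Hinton broth following CLSI criteria, using customized panels that included piperacillin-tazobactam. MICs were read as the endpoint, and susceptibility was categorized by CLSI criteria.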

Klebsiella pneumoniae [5] = experiment: Antimicrobial activity against multidrug-resistant Klebsiella pneumoniae isolates assessed as resistance isolates by microdilution method; in short: as §1
Klebsiella pneumoniae [6] = experiment: Antimicrobial activity against beta lactamase KPC-producing Klebsiella pneumoniae isolates assessed as resistance isolates by microdilution method; in short: as §1
Klebsiella pneumoniae [7] = experiment: Antimicrobial activity against beta lactamase KPC-producing Klebsiella pneumoniae isolates by microdilution method in presence of beta-lactamase inhibitor Tazobactam
In short: as §2, with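 “piperacillin-tazobactam. The 25 clinical KPC-producing K. pneumoniae isolates belong to a set of 102 multidrug-resistant strains.” for “piperacillin-tazobactam.”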

Klebsiella pneumoniae [8] = experiment: Antimicrobial activity against multidrug-resistant Klebsiella pneumoniae isolates assessed as susceptible isolates by microdilution method in presence of beta-lactamase inhibitor Tazobactam; in short: as §1
Klebsiella pneumoniae [9] = experiment: Antimicrobial activity against beta lactamase KPC-producing Klebsiella pneumoniae isolates assessed as susceptible isolates by microdilution method in presence of beta-lactamase inhibitor Tazobactam
In short: as §2, with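 “piperacillin-tazobactam. The 25 clinical KPC-producing K. pneumoniae isolates belong to a set of 102 multidrug-resistant strains.” for “piperacillin-tazobactam.”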

Escherichia coli = experiment: Antimicrobial activity against Escherichia coli ATCC 25922 by microdilution method
Pseudomonas aeruginosa = experiment: Antimicrobial activity against Pseudomonas aeruginosa ATCC 27853 by microdilution method
Klebsiella pneumoniae [10] = experiment: Antimicrobial activity against Klebsiella pneumoniae ATCC 700603 by microdilution method

Compound: NCC[C@H](O)C(=O)N[C@@H]1C[C@H](N)[C@@H](O[C@H]2O[C@H](CN)[C@@H](O)[C@H](O)[C@H]2O)[C@H](O)[C@H]1O[C@H]1O[C@H](CO)[C@@H](O)[C@H](N)[C@H]1O [AMIKACIN]
- MIC50 (Klebsiella pneumoniae [1]): 2 µg/mL (≈ 3.42 µM)
- MIC90 (Klebsiella pneumoniae [1]): 32 µg/mL (≈ 54.6 µM)
- MIC50 (Klebsiella pneumoniae [2]): 32 µg/mL (≈ 54.6 µM)
- MIC90 (Klebsiella pneumoniae [2]): 32 µg/mL (≈ 54.6 µM)
- Activity (Klebsiella pneumoniae [3]): 78.4%
- Activity (Klebsiella pneumoniae [4]): 48%
- Activity (Klebsiella pneumoniae [5]): 4.9%
- Activity (Klebsiella pneumoniae [6]): 0%

Compound: NCC[C@H](O)C(=O)N[C@@H]1C[C@H](N)[C@@H](O[C@H]2O[C@H](CN)CC[C@H]2N)[C@H](O)[C@H]1O[C@H]1O[C@H](CO)[C@@H](O)[C@H](N)[C@H]1O [ARBEKACIN]
- MIC50 (Klebsiella pneumoniae [1]): 4 µg/mL (≈ 7.24 µM)
- MIC90 (Klebsiella pneumoniae [1]): 16 µg/mL (≈ 29 µM)
- MIC50 (Klebsiella pneumoniae [2]): 8 µg/mL (≈ 14.5 µM)
- MIC90 (Klebsiella pneumoniae [2]): 16 µg/mL (≈ 29 µM)

Compound: CC(C)(O/N=C(\C(=O)N[C@@H]1C(=O)N2C(C(=O)[O-])=C(C[n+]3ccccc3)CS[C@H]12)c1csc(N)n1)C(=O)O [CEFTAZIDIME]
- MIC50 (Klebsiella pneumoniae [1]): > 32 µg/mL
- MIC90 (Klebsiella pneumoniae [1]): > 32 µg/mL
- MIC50 (Klebsiella pneumoniae [2]): > 32 µg/mL
- MIC90 (Klebsiella pneumoniae [2]): > 32 µg/mL
- Activity (Klebsiella pneumoniae [3]): 9.8%
- Activity (Klebsiella pneumoniae [4]): 0%

Compound: NC[C@@H]1O[C@H](O[C@H]2[C@@H](O)[C@H](O[C@@H]3[C@@H](O)[C@H](N)C[C@H](N)[C@H]3O[C@H]3O[C@H](CN)[C@@H](O)[C@H](O)[C@H]3N)O[C@@H]2CO)[C@H](N)[C@@H](O)[C@@H]1O [FRAMYCETIN]
- MIC50 (Klebsiella pneumoniae [1]): 2 µg/mL (≈ 3.25 µM)
- MIC90 (Klebsiella pneumoniae [1]): 32 µg/mL (≈ 52.1 µM)
- MIC50 (Klebsiella pneumoniae [2]): 2 µg/mL (≈ 3.25 µM)
- MIC90 (Klebsiella pneumoniae [2]): 32 µg/mL (≈ 52.1 µM)

Compound: C[C@@H](O)[C@H]1C(=O)N2C(C(=O)O)=C(SCCNC=N)C[C@H]12 [IMIPENEM ANHYDROUS]
- MIC50 (Klebsiella pneumoniae [1]): 0.5 µg/mL (≈ 1.67 µM)
- MIC90 (Klebsiella pneumoniae [1]): 8 µg/mL (≈ 26.7 µM)
- MIC50 (Klebsiella pneumoniae [2]): 8 µg/mL (≈ 26.7 µM)
- MIC90 (Klebsiella pneumoniae [2]): > 16 µg/mL
- Activity (Klebsiella pneumoniae [3]): 75.5%
- Activity (Klebsiella pneumoniae [4]): 12%

Compound: CCN1CCN(C(=O)N[C@@H](C(=O)N[C@@H]2C(=O)N3[C@@H]2SC(C)(C)[C@@H]3C(=O)O)c2ccccc2)C(=O)C1=O [PIPERACILLIN]
- MIC50 (Klebsiella pneumoniae [7]): > 64 µg/mL
- MIC90 (Klebsiella pneumoniae [7]): > 64 µg/mL
- Activity (Klebsiella pneumoniae [8]): 38.2%
- Activity (Klebsiella pneumoniae [9]): 0%

Compound: CN[C@@H]1[C@@H](O)[C@@H](O[C@@H]2[C@@H](O)[C@H](O[C@H]3OC(CNCCO)=CC[C@H]3N)[C@@H](N)C[C@H]2NC(=O)[C@@H](O)CCN)OC[C@]1(C)O [PLAZOMICIN]
- MIC50 (Klebsiella pneumoniae [1]): 0.5 µg/mL (≈ 0.844 µM)
- MIC90 (Klebsiella pneumoniae [1]): 1 µg/mL (≈ 1.69 µM)
- MIC50 (Klebsiella pneumoniae [2]): 0.5 µg/mL (≈ 0.844 µM)
- MIC90 (Klebsiella pneumoniae [2]): 1 µg/mL (≈ 1.69 µM)
- MIC (Escherichia coli): 0.5 µg/mL (≈ 0.844 µM)
- MIC (Pseudomonas aeruginosa): 4 µg/mL (≈ 6.75 µM)
- MIC (Klebsiella pneumoniae [10]): 0.25 µg/mL (≈ 0.422 µM)

Compound: CN(C)c1cc(NC(=O)CNC(C)(C)C)c(O)c2c1C[C@H]1C[C@H]3[C@H](N(C)C)C(O)=C(C(N)=O)C(=O)[C@@]3(O)C(O)=C1C2=O [TIGECYCLINE]
- MIC50 (Klebsiella pneumoniae [1]): 1 µg/mL (≈ 1.71 µM)
- MIC90 (Klebsiella pneumoniae [1]): 2 µg/mL (≈ 3.41 µM)
- MIC50 (Klebsiella pneumoniae [2]): 1 µg/mL (≈ 1.71 µM)
- MIC90 (Klebsiella pneumoniae [2]): 2 µg/mL (≈ 3.41 µM)
- Activity (Klebsiella pneumoniae [3]): 90.2%
- Activity (Klebsiella pneumoniae [4]): 96%

Compound: NC[C@H]1O[C@H](O[C@H]2[C@H](O)[C@@H](O[C@H]3O[C@H](CO)[C@@H](O)[C@H](N)[C@H]3O)[C@H](N)C[C@@H]2N)[C@H](N)C[C@@H]1O [TOBRAMYCIN]
- MIC50 (Klebsiella pneumoniae [1]): 32 µg/mL (≈ 68.4 µM)
- MIC50 (Klebsiella pneumoniae [2]): 32 µg/mL (≈ 68.4 µM)
- MIC90 (Klebsiella pneumoniae [2]): ≥ 64 µg/mL
- Activity (Klebsiella pneumoniae [3]): 10.8%
- Activity (Klebsiella pneumoniae [4]): 8%
- Activity (Klebsiella pneumoniae [5]): 76.5%
- Activity (Klebsiella pneumoniae [6]): 92%

Compound: GENTAMICIN
- MIC50 (Klebsiella pneumoniae [1]): 8 µg/mL
- MIC90 (Klebsiella pneumoniae [1]): > 64 µg/mL
- MIC50 (Klebsiella pneumoniae [2]): 8 µg/mL
- MIC90 (Klebsiella pneumoniae [2]): 16 µg/mL
- Activity (Klebsiella pneumoniae [3]): 25.5%
- Activity (Klebsiella pneumoniae [4]): 44%
- Activity (Klebsiella pneumoniae [5]): 39.2%
- Activity (Klebsiella pneumoniae [6]): 12%
